Screening results from PubChem BioAssay.
Only some compounds are listed: those with a hit (about 1.9% of all), similar ones and a draw of the others.
PGC1a acetyl inh – modulators of PGC1a acetylation; inhibition, % at 15.6 µM; 350,000 compounds, 0.17% hits; AID 651687; U2OS PGC1a acetylation, AlphaScreen anti-acetyl-lysine; with virally co-expressed GCN5 acetyltransferase;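 active = every replicate shows inhibition of at least 40%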;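 note: 0% = neutral control wells and 100% = positive control wells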
Cneo AK release – Cryptococcus neoformans lysis via adenylate kinase release | lysis activity, % at 15 µM | 360,000 compounds, 0.2% hits | AID 651654 | C. neoformans lysis, adenylate kinase release luminescence, 4 h; normalised: neutral wells 0, clomiphene wells 100;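 active = mean lysis activity across replicates of at least 80%, whatever share of replicates individually reach that level; inactive = mean lysis activity below 80%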
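Test system: log-phase Cryptococcus neoformans yeast cells. Input: 5 × 10^6 yeast cells/mL. Medium: fresh YPD growth medium. Doses: single dose. Incubation: static 4 h at 37 °C with compound, 1 h detection. Measured by: luminescent adenylate kinase detection reagent. Read-out: signal increase indicating cell lysis. Benchmarks: Clomiphene.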
XiGFP reactiv – reactivates the inactive X chromosome in mouse fibroblasts. XiGFP mouse fibroblasts, % GFP-positive cells imaging, 3 d; cells co-treated with 5-aza-dC sensitizer; scaled so ellipticine positive control = 100%. activation, % at 7.58 µM. 360,000 compounds, 0.055% hits;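 active = mean normalized replicate activation at least 10% and every replicate at or above 10%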;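 note: 0% = median of on-plate neutral control wells and 100% = ellipticine 6 µM median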
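System: SV40-immortalized XiGFP fibroblast cells, line 68-5-11 / Incubation: 3-day compound exposure, then 15 min fixation at room temperature / Compound: single concentration per compound, delivered by pin transfer / Buffer or medium: DMEM plus 5-aza-dC sensitizer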
FN deposit inh – fibronectin deposition inhibition; AH1F fibroblasts, Alexa488-fibronectin deposition fluorescence, overnight; inhibition, % at 12.6 µM; 350,000 compounds, 0.086% hits;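 active = mean inhibition across replicates of 30% or more, regardless of how many single replicates reach that level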;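 note: positive control wells lacked labelled fibronectin entirely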
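material = AH1F fibroblast monolayer depositing Alexa488-labelled fibronectin into matrix | amount = 10000 AH1F cells/well | buffer or medium = DMEM plus 2% serum, read in PBS | incubation = 1 h cell adhesion before compound, then overnight fibronectin incubation | detection = fluorescence at 485 nm excitation, 525 nm emission | evaluation = percent inhibition as loss of matrix-bound fibronectin fluorescence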
CFTR F508del cor – CFTR F508del correction in bronchial cells; 350,000 compounds, 0.36% hits; CFBE cells, YFP halide quenching; stimulated with forskolin plus potentiator P3; % fluorescence drop versus neutral controls; activity (quench increase), % at 7.58 µM;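 active = mean added fluorescence quench of at least 8% versus neutral control, with both replicates also reaching 8%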;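 note: cells transiently co-express mutant CFTR-F508del with the halide-sensitive YFP; corrector assay measuring rescue of mutant channel to the surface after 24 h compound exposure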
DENV2 CPE – inhibitors of DENV2 cytopathic effect; DENV2-infected cells, cytopathic effect rescue, plate reader; CPE inhibition, % at 9.99 µM; 350,000 compounds, 1.7% hits; in the data active = CPE inhibition above about 20%, passing the limit was not always enough; tested in BHK-21 cells;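 note: 0% = median of neutral control wells and 100% = median of positive control wells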
Starred values were filed as active, the others as inactive; . = no result given.

SMILES | PGC1a acetyl inh | Cneo AK release | XiGFP reactiv | FN deposit inh | CFTR F508del cor | DENV2 CPE
Cc1cc(-c2onc(C)c2C(=O)Oc2ccc(Cl)cc2)no1 | -6 | . | 0 | 5 | -4 | 73*
Cc1cc(C[n+]2cc(Br)ccc2N)c2ncccc2c1 | -13 | . | 0 | -10 | 3 | 35*
CCCN(C)C[C@H]1OCCCC[C@H](C)Oc2ccc(NS(=O)(=O)c3c(C)noc3C)cc2C(=O)N([C@@H](C)CO)C[C@H]1C | 14 | 0 | 0 | . | -3 | 32*
O=C(C[C@@H]1C[C@@H]2c3cc(NC(=O)C4CCC4)ccc3O[C@@H]2[C@@H](CO)O1)NCc1ccc(-c2ccccc2)cc1 | 80* | -12 | 0 | 6 | -3 | 4
Cc1ccc(-c2ccc3c(c2)O[C@@H](CN(C)Cc2ccc(C(=O)O)cc2)[C@@H](C)CN([C@@H](C)CO)S3(=O)=O)cc1 | 15 | 9 | -1 | . | 5 | -7
Cc1ccc(S(=O)(=O)Nc2cc(C)cc(CCNC=O)c2C)cc1 | . | . | 1 | -10 | 9.6* | 2
COCC(=O)N1CC(=O)N2[C@H](CO)[C@H](c3ccc(C#Cc4cccc(OC)c4)cc3)[C@@H]2C1 | -3 | . | 0 | . | -2 | 40*
CC1=CC(=O)c2ccccc2C1=O | -2 | -1 | 0 | 8 | -4 | 10
C[C@@H]1CCCCO[C@H](CN(C)S(C)(=O)=O)[C@@H](C)CN([C@H](C)CO)C(=O)c2cc(NC(=O)Nc3ccccc3)ccc2O1 | 11 | 4 | 1 | -3 | -1 | 1
C[C@H](CO)N1C[C@H](C)[C@@H](CN(C)Cc2ccc(-c3ccccc3)cc2)Oc2c(NC(=O)Nc3ccccc3)cccc2C1=O | . | . | 0 | . | . | .
COc1ccc2c3c([nH]c2c1)[C@@H](CO)N(C(=O)CN(C)C)CC31CN(Cc2ccncc2)C1 | 5 | . | 0 | . | -2 | -16
C[C@H]1CCCCO[C@H](CN(C)C(=O)C2CCCCC2)[C@@H](C)CN([C@@H](C)CO)C(=O)c2cc(NC(=O)CCC(F)(F)F)ccc2O1 | -8 | 57 | 0 | . | -3 | .
CCNC(=O)C[C@@H]1C=C[C@@H](NC(=O)NC2CCCCC2)[C@H](CO)O1 | -6 | 0 | 0 | 18 | 8.8* | 4
C[C@H]1CN([C@@H](C)CO)S(=O)(=O)c2ccc(C#CCN(C)C)cc2O[C@@H]1CN(C)C(=O)C1CCC1 | 8 | 2 | -1 | . | 0 | 27*
COc1cccc(COC(=O)CSCC(=O)Nc2ccc(C)cc2)c1OC | -6 | -1 | 0 | -11 | . | 72*
O=C(Nc1ccccc1F)N[C@@H]1CC[C@H](CCNC(=O)C2CCCC2)O[C@H]1CO | -1 | -3 | 0 | -1 | -1 | 26*
Cc1noc(C)c1S(=O)(=O)Nc1ccc2c(c1)C(=O)N([C@@H](C)CO)C[C@@H](C)[C@@H](CN(C)S(=O)(=O)c1ccc(Cl)cc1)O2 | 1 | -1 | -1 | . | -1 | -1
O=C1C=C(c2ccc3ncccc3c2)C[C@@H](c2ccc(F)cc2)C1 | -28 | 0 | . | . | . | .
COCC(=O)N1[C@H](CO)[C@H](c2ccccc2-c2ccccc2)[C@@H]1C#N | -6 | . | 0 | -7 | 1 | 45*
C[C@H]1CN([C@@H](C)CO)S(=O)(=O)c2ccc(/C=C/c3ccccc3)cc2O[C@H]1CN(C)Cc1ccccc1 | 1 | 3 | . | . | 8.0* | -1
CCN(C(=O)COC(=O)/C=C/c1ccc2c(c1)OCO2)c1c(N)n(Cc2ccccc2)c(=O)[nH]c1=O | -6 | 0 | 1 | -1 | 0 | 9
CCC(=O)N[C@H]1C=C[C@@H](CC(=O)NCC2CCCCC2)O[C@@H]1CO | 0 | 3 | 0 | . | 1 | 13
COc1ccc(/C=C/C(=O)Nc2ccccc2C(=O)NCC(c2ccc(OC)cc2)N(C)C)cc1 (stereo not drawn) | . | -3 | 0 | -6 | 1 | 1
